Data as given in article PMC5548968 (Clinical cancer research : an official journal of the …, 2016).

How the values were obtained:
phospho-S6(S235/236) [1] = format: in vivo, C57BL/6 mice; details: 0.16mg/mL drinking water, one or four weeks, ex vivo anti-IgM
Summary of the method: (§1)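 C57BL/6 recipients received 1 × 10^7 Eμ-TCL1 leukemic cells. Drinking water with 0.16mg/mL test compound or vehicle began once blood CD5+/CD19+ cells reached ≥10%. After 1 or 4 weeks, splenocytes were stimulated ex vivo with anti-IgM. Cells were stained for B220, CD3, pPLCγ2(Y1217) (n=7/group) or pS6(S235/236) (n=14/group). Median fluorescence was read in B220+CD3− cells as % change versus vehicle, by normalised unpaired t-test.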

murine BTK = murine BTK (Mus musculus, UniProt P35991); test: BTK occupancy probe ELISA, TCL1 adoptive transfer model splenocytes; format: in vivo; details: 0.16mg/mL drinking water, one or four weeks
phospho-S6(S235/236) [2] = test: in vitro phospho-flow in CLL patient MNCs, phospho-S6; format: cell-based, human; details: 1μM, one hour
Summary of the method: (§2)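 Primary CLL patient MNCs (n=5 patients) were treated in culture with or without 1μM test compound for 1 hour. Cells were fixed in 4% paraformaldehyde, permeabilised in 90% methanol and stained for phospho-PLCγ2(Y759), phospho-S6(S235/236) or phospho-p65(S529) with isotype controls. Flow cytometry gave the percent of CLL cells positive for each readout.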

phospho-PLCγ2(Y1217) = format: in vivo, C57BL/6 mice; details: 0.16mg/mL drinking water, one or four weeks, ex vivo anti-IgM
Summary of the method: as §1

human CLL cells [3] = test: NSG primary CLL xenograft model, circulating CLL cell count per μL blood; format: in vivo, NSG mice; details: drinking water, three weeks, whole blood
Summary of the method: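 Whole blood came from CLL-engrafted NSG mice after 3 weeks of treated or vehicle drinking water started at busulfan priming (day −1). Absolute human CLL cells (CD45+/CD19+/CD5+) per μL were counted by flow cytometry with counting beads. Values are averages of 2–5 mice per donor patient, compared by paired t-test.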

human CLL cells [4] = test: NSG primary CLL xenograft model, CLL cell proliferation; format: in vivo, NSG mice; details: drinking water, three weeks, spleen
Summary of the method: (§3)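 Human CLL patient MNCs were Ficoll-isolated and viably frozen. They were transferred at 1 × 10^8 cells/mouse into busulfan-primed NSG mice. Drinking-water dosing (0.3 or 0.16mg/mL; 0.06mg/mL in select experiments) started day −1, with vehicle controls. After 3 weeks, splenocytes were sieved, ACK-lysed, fixed (4% paraformaldehyde), permeabilised (90% methanol) and stained for pPLCγ2(Y759), pERK(T202/Y204) or Ki-67 against isotype controls. Mice were averaged per patient and compared by paired t-test.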

[5] = system: 395 wild-type human kinases; test: DiscoverRx KINOMEscan ATP site dependent competition binding assay, kinase panel; details: 1μM compound
phospho-PLCγ2(Y759) = test: NSG primary CLL xenograft model, pPLCγ2 in CLL cells from spleen; format: in vivo, NSG mice; details: drinking water 0.3 or 0.16mg/mL, three weeks
Summary of the method: as §3

[6] = system: BCR signaling (CD69 expression); format: in vivo, C57BL/6 mice; details: for effective dose (CD69 expression): oral gavage 0.1 to 30mg/kg, splenocytes 3 hours after dose, anti-IgM 18 h
Summary of the method: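 Female C57BL/6 mice (5/group/dose) were gavaged with vehicle or test compound at 0.1–30mg/kg. Splenocytes were taken 3 hours later and stimulated with goat anti-mouse IgM at 10μg/mL for 18 hours (37°C, 5% CO2). After Fc blocking, cells were stained for CD19 and CD69, with 7-AAD to exclude dead cells. CD69 on >5,000 gated CD19+ cells per sample was measured by flow cytometry.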

ERBB4 = details: read-out: concentration inhibiting ERBB4; biochemical kinase assays; cited from earlier work
phospho-BTK(Y223) [7] = test: in vitro phospho-flow in CLL patient MNCs, phospho-BTK; format: cell-based, human; details: 1μM, one hour
BTK = details: read-out: IC50 BTK; as previously reported; cited from earlier work
TEC = details: read-out: concentration inhibiting TEC; biochemical kinase assays; cited from earlier work
human CLL cells [8] = test: NSG primary CLL xenograft model, tumor burden in the spleen; format: in vivo, NSG mice; details: drinking water, three weeks
Summary of the method: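 Spleen tumour burden in NSG mice engrafted with 1 × 10^8 primary CLL MNCs after busulfan priming. Mice got treated or vehicle drinking water from day −1 for 3 weeks. Homogenised, sieved, ACK-lysed splenocytes were surface-stained (CD45, CD19, CD3, CD5) and analysed by flow cytometry. Burden is the percentage of CLL cells among human CD45+ cells. Per-patient averages were compared by paired t-test.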

ITK = molecular target: T1, ITK (Homo sapiens, UniProt Q08881); test: DiscoverRx KINOMEscan competition binding assay, ITK; details: 1μM compound
T1 sequence (Q08881 1-620): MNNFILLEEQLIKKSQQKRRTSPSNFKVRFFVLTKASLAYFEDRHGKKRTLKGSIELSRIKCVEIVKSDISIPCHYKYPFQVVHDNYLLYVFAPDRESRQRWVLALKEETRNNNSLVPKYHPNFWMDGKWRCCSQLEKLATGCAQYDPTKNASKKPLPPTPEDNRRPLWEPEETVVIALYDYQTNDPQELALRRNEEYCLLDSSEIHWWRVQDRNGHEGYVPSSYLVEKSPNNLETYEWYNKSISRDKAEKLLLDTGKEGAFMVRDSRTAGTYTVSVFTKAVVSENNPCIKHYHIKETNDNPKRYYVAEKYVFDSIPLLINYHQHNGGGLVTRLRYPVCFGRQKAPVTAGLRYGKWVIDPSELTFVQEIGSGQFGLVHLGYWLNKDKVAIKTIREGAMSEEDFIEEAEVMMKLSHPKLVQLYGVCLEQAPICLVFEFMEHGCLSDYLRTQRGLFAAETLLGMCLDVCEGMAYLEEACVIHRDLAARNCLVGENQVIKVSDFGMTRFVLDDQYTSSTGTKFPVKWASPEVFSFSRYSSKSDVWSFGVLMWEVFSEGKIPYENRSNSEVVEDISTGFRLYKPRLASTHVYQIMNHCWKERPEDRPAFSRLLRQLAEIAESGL

phospho-BTK(Y223) [9] = format: in vivo, C57BL/6 mice; details: 0.16mg/mL drinking water, one or four weeks, ex vivo anti-IgM
[10] = system: BCR stimulation by anti-IgM (CD69) in CLL patient MNCs; format: cell-based, human; details: 1μM pretreatment 3 hours, anti-IgM 18 h
phospho-ERK(T202/Y204) = test: NSG primary CLL xenograft model, pERK in CLL cells from spleen; format: in vivo, NSG mice; details: drinking water 0.3 or 0.16mg/mL, three weeks
Summary of the method: as §3

phospho-p65(S529) = test: in vitro phospho-flow in CLL patient MNCs, phospho-NF-κB p65; format: cell-based, human; details: 1μM, one hour
Summary of the method: as §2

[11] = system: kinases containing a conserved cysteine residue that aligns with the Cys481 in BTK; details: cited from earlier work

murine BTK, sequence (P35991 whole entry): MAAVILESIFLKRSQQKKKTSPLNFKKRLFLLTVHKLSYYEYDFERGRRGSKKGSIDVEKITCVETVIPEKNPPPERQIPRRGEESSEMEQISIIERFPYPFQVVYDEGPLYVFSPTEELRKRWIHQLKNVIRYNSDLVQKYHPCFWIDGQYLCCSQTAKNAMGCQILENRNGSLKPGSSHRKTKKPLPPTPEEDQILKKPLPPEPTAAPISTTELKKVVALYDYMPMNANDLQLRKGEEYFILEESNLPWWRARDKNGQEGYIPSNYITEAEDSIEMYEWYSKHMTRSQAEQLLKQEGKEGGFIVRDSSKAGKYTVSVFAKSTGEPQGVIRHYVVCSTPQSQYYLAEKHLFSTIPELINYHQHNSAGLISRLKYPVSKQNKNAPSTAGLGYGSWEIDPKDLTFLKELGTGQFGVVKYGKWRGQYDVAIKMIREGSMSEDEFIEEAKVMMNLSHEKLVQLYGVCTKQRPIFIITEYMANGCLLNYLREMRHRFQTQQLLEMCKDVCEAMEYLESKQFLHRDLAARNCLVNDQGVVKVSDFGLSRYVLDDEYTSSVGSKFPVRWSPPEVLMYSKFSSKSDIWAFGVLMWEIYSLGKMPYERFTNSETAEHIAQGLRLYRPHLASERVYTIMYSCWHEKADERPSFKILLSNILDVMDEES

## CC#CC(=O)N1CCC[C@H]1c1nc(-c2ccc(C(=O)Nc3ccccn3)cc2)c2c(N)nccn12 [acalabrutinib, Acalabrutinib]
phospho-S6(S235/236) [1]
  median change in pS6 induction vs vehicle: −35%
Murine BTK
  drug occupancy of murine BTK: ≥ 90%
phospho-S6(S235/236) [2]
  median change in phosphorylation of S6: −20%
phospho-PLCγ2(Y1217)
  median change in phosphorylation of PLCγ2 vs vehicle: −22%
Human CLL cells [3]
  median change in CLL cells per μL of blood vs vehicle: +0.76%
Human CLL cells [4]
  median change in Ki67 (CLL cell proliferation) vs vehicle: −50%
[5]
  binding across kinase panel: Minimal binding outside of BTK
phospho-PLCγ2(Y759)
  median change in phosphorylation of PLCγ2 vs vehicle: −68%
[6]
  effective dose (CD69 expression): 1.3 mg/kg
[6]; oral, 1mg/kg and 3mg/kg
  inhibition of BCR signaling (CD69 expression) compared with ibrutinib: significantly more than ibrutinib
ERBB4
  IC50: […]
phospho-BTK(Y223) [7]
  median change in MFI of pBTK (autophosphorylation site): −15%
BTK
  IC50: 5.1 nM
TEC
  IC50: […]
Human CLL cells [8]
  median change in human CLL cells in the murine spleen (tumor burden) vs vehicle: −33%
ITK
  inhibition of ITK: not significantly inhibited
phospho-BTK(Y223) [9]
  median change in auto-phosphorylation of BTK vs vehicle: −31%
[10]
  prevention of BCR stimulation by anti-IgM (CD69): significantly prevented BCR stimulation
phospho-ERK(T202/Y204)
  median change in phosphorylation of ERK vs vehicle: −79%
phospho-p65(S529)
  median change in phosphorylation of NF-κB (p65): −26%

## C=CC(=O)N1CCC[C@@H](n2nc(-c3ccc(Oc4ccccc4)cc3)c3c(N)ncnc32)C1 [ibrutinib, reference compound]
[6]
  effective dose (CD69 expression): 2.9 mg/kg
BTK
  IC50: 1.5 nM
[11]
  IC50 values for all ten kinases with the conserved cysteine: low nanomolar range
